In assay [1] the test system is Oryctolagus cuniculus. The assay can be described thus: Progestational activity in rabbit assessed as mean uterine weight at 0.4 mg, sc by Clauberg assay. The format is functional. The gist of the method:
(§1)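 Modified Clauberg assay in rabbits, 2 animals per dose group, with the total dose given by subcutaneous injection. Uterine progestational proliferation was scored histologically by McPhail's method and reported as the range and mean proliferation index. Uterine weight was reported as the group mean.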

Assay [2] concerns Oryctolagus cuniculus. The assay can be described thus: Progestational activity in rabbit assessed as mean uterine weight at 4 mg, sc by Clauberg assay. Type of assay: functional. The gist of the method: as §1
Assay [3] concerns Oryctolagus cuniculus. The assay can be described thus: Progestational activity in rabbit assessed as range of proliferation index at 0.4 mg, sc by Clauberg assay relative to control. Type of assay: functional. In outline: as §1
For assay [4], the system named is Oryctolagus cuniculus. The assay can be described thus: Progestational activity in rabbit assessed as range of proliferation index at 4 mg, sc by Clauberg assay relative to control. The format is functional. In outline:
as §1

The subject of assay [5] is Oryctolagus cuniculus. The assay can be described thus: Progestational activity in rabbit assessed as mean proliferation index at 0.4 mg, sc by Clauberg assay relative to control. The format is functional. The gist of the method:
as §1

Assay [6] concerns Oryctolagus cuniculus. The assay can be described thus: Progestational activity in rabbit assessed as mean proliferation index at 4 mg, sc by Clauberg assay relative to control. The format is functional. The gist of the method:
as §1

Assay [7] has as its target T1, Progesterone receptor (Oryctolagus cuniculus) (UniProt P06186).
T1 sequence (whole entry): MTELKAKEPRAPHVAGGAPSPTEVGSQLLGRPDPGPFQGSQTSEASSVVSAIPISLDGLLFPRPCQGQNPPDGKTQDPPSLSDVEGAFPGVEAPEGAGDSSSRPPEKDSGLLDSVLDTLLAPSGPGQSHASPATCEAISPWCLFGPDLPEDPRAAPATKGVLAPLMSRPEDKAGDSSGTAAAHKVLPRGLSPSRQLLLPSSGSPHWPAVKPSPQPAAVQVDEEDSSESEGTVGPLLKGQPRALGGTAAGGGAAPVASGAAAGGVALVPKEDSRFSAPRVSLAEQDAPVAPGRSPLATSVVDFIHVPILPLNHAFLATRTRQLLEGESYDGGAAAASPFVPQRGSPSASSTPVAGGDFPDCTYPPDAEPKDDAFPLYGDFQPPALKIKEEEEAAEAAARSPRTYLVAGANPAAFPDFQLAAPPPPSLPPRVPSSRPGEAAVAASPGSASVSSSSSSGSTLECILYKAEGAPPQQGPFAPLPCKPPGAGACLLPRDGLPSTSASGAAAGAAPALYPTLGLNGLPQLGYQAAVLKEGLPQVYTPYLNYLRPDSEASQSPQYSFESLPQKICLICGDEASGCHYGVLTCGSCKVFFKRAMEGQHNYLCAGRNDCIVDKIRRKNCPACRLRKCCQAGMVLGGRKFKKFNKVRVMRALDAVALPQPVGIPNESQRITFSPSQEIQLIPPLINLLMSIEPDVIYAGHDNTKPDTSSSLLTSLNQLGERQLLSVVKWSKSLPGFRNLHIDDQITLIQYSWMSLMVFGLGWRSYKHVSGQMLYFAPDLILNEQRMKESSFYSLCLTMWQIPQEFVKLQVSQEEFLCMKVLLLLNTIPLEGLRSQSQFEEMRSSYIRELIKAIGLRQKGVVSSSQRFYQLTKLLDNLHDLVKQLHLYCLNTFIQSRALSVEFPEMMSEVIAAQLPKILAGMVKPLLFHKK
The assay can be described thus: Displacement of [3H]-progesterone from progesterone receptor in rabbit uterine cytosol relative to progesterone. Conditions: Uterus. A general note: Displacement assays read how much labelled ligand stays bound in the presence of the test substance.

For assay [8], the system named is Oryctolagus cuniculus. In words: Progestational activity in rabbit assessed as mean uterine weight at 0.2 mg, sc by Clauberg assay. The format is functional. The gist of the method:
as §1

For assay [9], the system named is Oryctolagus cuniculus. The assay can be described thus: Progestational activity in rabbit assessed as mean uterine weight at 0.5 mg, sc by Clauberg assay. The format is functional. The gist of the method: as §1
Assay [10] deals with Oryctolagus cuniculus. The assay can be described thus: Progestational activity in rabbit assessed as range of proliferation index at 0.2 mg, sc by Clauberg assay relative to control. The format is functional. In outline:
as §1

Assay [11] has as its system Oryctolagus cuniculus. The assay can be described thus: Progestational activity in rabbit assessed as range of proliferation index at 0.5 mg, sc by Clauberg assay relative to control. The format is functional. In outline: as §1
Assay [12] has as its system Oryctolagus cuniculus. The assay can be described thus: Progestational activity in rabbit assessed as mean proliferation index at 0.2 mg, sc by Clauberg assay relative to control. Type of assay: functional. The gist of the method: as §1
In assay [13] the test system is Oryctolagus cuniculus. The assay can be described thus: Progestational activity in rabbit assessed as mean proliferation index at 0.5 mg, sc by Clauberg assay relative to control. The format is functional. In outline: as §1

Our source for the Activity, Ratio and RBA values is ChEMBL document CHEMBL3244416, “Structural requirements for progestational activity. Synthesis and properties of rac-8alpha,9beta,10alpha,14beta-progesterone” (1979).

Consider `CC(=O)[C@H]1CC[C@@H]2[C@H]3CCC4=CC(=O)CC[C@@]4(C)[C@@H]3CC[C@]12C` (racemic), for which the Activity is 0.79 g in assay [1] and 1.24 g in assay [2]. Also, the Ratio turned out to be 0 in [3], 1 in [4], 0 in assay [5] and 2 in assay [6]. In [7], this compound yielded an RBA of 2%.
On to `CC(=O)[C@H]1CC[C@H]2[C@@H]3CCC4=CC(=O)CC[C@]4(C)[C@H]3CC[C@]12C` [PROGESTERONE], for which the Activity is given as 1.49 g in [8] and 2.34 g in assay [9]. Moreover, the Ratio in assay [10] is listed as 0.5; in assay [11], 3.5; in assay [12], 0.75; in assay [13] it was 3.5.
